Columns and labels:
Conditions in all cases: in vivo
Rattus norvegicus [1] = assay: Toxicity in Sprague-Dawley rat assessed as effect on body surface temperature at 20 mg/kg, iv every 8 hrs for 7 days; assay type: organism-based; design: dose 20 mg/kg, route intravenous
In short: (§1)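 Daily cage-side observations covered food and water intake, body weight, body surface temperature and general well-being. Sprague-Dawley rats (6 to 8 weeks old) were dosed via a jugular vein cannula for 7 days, with a saline placebo control. Groups were compared by analysis of variance.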

Rattus norvegicus [2] = assay: Nephrotoxicity in Sprague-Dawley rat assessed as occurrence of mild cortical proximal convoluted tubule necrosis at 30 mg/kg, iv every 12 hrs for 7 days; assay type: toxicity, organism-based; design: dose 30 mg/kg, route intravenous
In short: (§2)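 Sprague-Dawley rats (6 to 8 weeks old) were dosed for 7 days via a jugular vein cannula at 20 mg/kg/8 h (n = 9) or 30 mg/kg/12 h (n = 11), with a saline placebo group (n = 8). Kidneys were examined histologically post mortem by a blinded histologist. Lesion severity was graded 1+ (mild), 2+ (moderate) or 3+ (severe), and the number of animals showing each lesion was counted.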

Rattus norvegicus [3] = assay: Toxicity in Sprague-Dawley rat assessed as effect on body surface temperature at 30 mg/kg, iv every 12 hrs for 7 days; assay type: organism-based; design: dose 30 mg/kg, route intravenous; in short: as §1
Rattus norvegicus [4] = assay: Nephrotoxicity in Sprague-Dawley rat assessed as occurrence of mild nuclear pyknosis at 30 mg/kg, iv every 12 hrs for 7 days; assay type: toxicity, organism-based; design: dose 30 mg/kg, route intravenous; in short: as §2
Rattus norvegicus [5] = assay: Nephrotoxicity in Sprague-Dawley rat assessed as occurrence of moderate protein/cellular casts in proximal tubule at 30 mg/kg, iv every 12 hrs for 7 days; assay type: toxicity, organism-based; design: dose 30 mg/kg, route intravenous; in short: as §2
Rattus norvegicus [6] = assay: Toxicity in Sprague-Dawley rat assessed as effect on water consumption at 30 mg/kg, iv every 12 hrs for 7 days; assay type: organism-based; design: dose 30 mg/kg, route intravenous; in short: as §1
Rattus norvegicus [7] = assay: Toxicity in Sprague-Dawley rat assessed as effect on food uptake at 30 mg/kg, iv every 12 hrs for 7 days; assay type: organism-based; design: dose 30 mg/kg, route intravenous; in short: as §1
Rattus norvegicus [8] = assay: Neurotoxicity in Sprague-Dawley rat assessed as effect on motor control at 20 mg/kg, iv every 8 hrs for 7 days; assay type: toxicity, organism-based; design: dose 20 mg/kg, route intravenous
In short: (§3)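 Motor control was tested daily by requiring each rat to walk for 5 min on a rotarod treadmill. Sprague-Dawley rats (6 to 8 weeks old) were dosed via a jugular vein cannula for 7 days, with a saline placebo control.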

Rattus norvegicus [9] = assay: Nephrotoxicity in Sprague-Dawley rat assessed as occurrence of severe protein/cellular casts in proximal tubule at 150 mg/kg, iv every 12 hrs for 7 days; assay type: toxicity, organism-based; design: dose 150 mg/kg, route intravenous
Rattus norvegicus [10] = assay: Nephrotoxicity in Sprague-Dawley rat assessed as occurrence of mild interstitial nephritis at 30mg/kg, iv every 12 hrs for 7 days; assay type: toxicity, organism-based; in short: as §2
Rattus norvegicus [11] = assay: Neurotoxicity in Sprague-Dawley rat assessed as decreased locomotor activity at 30 mg/kg, iv every 12 hrs for 2 days relative to control; assay type: toxicity, organism-based; design: dose 30 mg/kg, route intravenous
In short: (§4)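 Locomotor activity was recorded daily with a photobeam activity meter as part of a functional screening battery. Sprague-Dawley rats (6 to 8 weeks old) received 30 mg/kg/12 h via a jugular vein cannula for 7 days (n = 11), compared with saline placebo (n = 8). The treatment day was reported for each comparison.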

Rattus norvegicus [12] = assay: Neurotoxicity in Sprague-Dawley rat assessed as effect on motor control at 30 mg/kg, iv every 12 hrs for 7 days; assay type: toxicity, organism-based; design: dose 30 mg/kg, route intravenous; in short: as §3
Rattus norvegicus [13] = assay: Nephrotoxicity in Sprague-Dawley rat assessed as occurrence of mild protein/cellular casts in proximal tubule at 30 mg/kg, iv every 12 hrs for 7 days; assay type: toxicity, organism-based; design: dose 30 mg/kg, route intravenous; in short: as §2
Rattus norvegicus [14] = assay: Nephrotoxicity in Sprague-Dawley rat assessed as occurrence of severe intracellular mineralization at 150 mg/kg, iv every 12 hrs for 7 days; assay type: toxicity, organism-based; design: dose 150 mg/kg, route intravenous
Rattus norvegicus [15] = assay: Nephrotoxicity in Sprague-Dawley rat assessed as occurrence of severe pallor of outer stripe of proximal tubule at 30 mg/kg, iv every 12 hrs for 7 days; assay type: toxicity, organism-based; design: dose 30 mg/kg, route intravenous; in short: as §2
Rattus norvegicus [16] = assay: Nephrotoxicity in Sprague-Dawley rat assessed as occurrence of severe cortical proximal convoluted tubule necrosis at 150 mg/kg, iv every 12 hrs for 7 days; assay type: toxicity, organism-based; design: dose 150 mg/kg, route intravenous
Rattus norvegicus [17] = assay: Toxicity in Sprague-Dawley rat assessed as effect on water consumption at 20 mg/kg, iv every 8 hrs for 7 days; assay type: organism-based; design: dose 20 mg/kg, route intravenous; in short: as §1
Rattus norvegicus [18] = assay: Toxicity in Sprague-Dawley rat assessed as effect on food uptake at 20 mg/kg, iv every 8 hrs for 7 days; assay type: organism-based; design: dose 20 mg/kg, route intravenous; in short: as §1
Rattus norvegicus [19] = assay: Neurotoxicity in Sprague-Dawley rat assessed as effect on forelimb grip strength at 30 mg/kg, iv every 12 hrs for 7 days; assay type: toxicity, organism-based; design: dose 30 mg/kg, route intravenous
In short: (§5)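 Forelimb grip strength was tested daily using a horizontal retort stand. Each rat had to hang from the horizontal beam holding its own body weight to pass. Rats (Sprague-Dawley, 6 to 8 weeks old) were dosed via a jugular vein cannula for 7 days, with a saline placebo control.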

Rattus norvegicus [20] = assay: Neurotoxicity in Sprague-Dawley rat assessed as decreased locomotor activity at 30 mg/kg, iv every 12 hrs for 6 days relative to control; assay type: toxicity, organism-based; design: dose 30 mg/kg, route intravenous; in short: as §4
Rattus norvegicus [21] = assay: Neurotoxicity in Sprague-Dawley rat assessed as effect on forelimb grip strength at 20 mg/kg, iv every 8 hrs for 7 days; assay type: toxicity, organism-based; design: dose 20 mg/kg, route intravenous; in short: as §5
Rattus norvegicus [22] = assay: Nephrotoxicity in Sprague-Dawley rat assessed as occurrence of moderate cortical proximal convoluted tubule necrosis at 30 mg/kg, iv every 12 hrs for 7 days; assay type: toxicity, organism-based; design: dose 30 mg/kg, route intravenous; in short: as §2
Rattus norvegicus [23] = assay: Nephrotoxicity in Sprague-Dawley rat assessed as occurrence of severe protein/cellular casts in proximal tubule at 30 mg/kg, iv every 12 hrs for 7 days; assay type: toxicity, organism-based; design: dose 30 mg/kg, route intravenous; in short: as §2
Rattus norvegicus [24] = assay: Nephrotoxicity in Sprague-Dawley rat assessed as occurrence of mild protein/cellular casts in proximal tubule at 20 mg/kg, iv every 8 hrs for 7 days; assay type: toxicity, organism-based; design: dose 20 mg/kg, route intravenous; in short: as §2
Rattus norvegicus [25] = assay: Nephrotoxicity in Sprague-Dawley rat assessed as occurrence of severe nuclear pyknosis at 150 mg/kg, iv every 12 hrs for 7 days; assay type: toxicity, organism-based; design: dose 150 mg/kg, route intravenous

Q: COLISTIMETHATE SODIUM was tested. Which Activity (Rattus norvegicus [1]) did it give?
A: Non-toxic

Q: And the Activity (Rattus norvegicus [2])?
A: Toxic

Q: And the Activity (Rattus norvegicus [3])?
A: Non-toxic

Q: And the Activity (Rattus norvegicus [4])?
A: Toxic

Q: What about the Activity (Rattus norvegicus [5]) of the same sequence?
A: Toxic

Q: And the Activity (Rattus norvegicus [6])?
A: Non-toxic

Q: What about the Activity (Rattus norvegicus [7]) of the same sequence?
A: Non-toxic

Q: What about the Activity (Rattus norvegicus [8]) of the same sequence?
A: Non-toxic

Q: And the Activity (Rattus norvegicus [9])?
A: Toxic

Q: What about the Activity (Rattus norvegicus [10]) of the same sequence?
A: Toxic

Q: What about the Activity (Rattus norvegicus [11]) of the same sequence?
A: Toxic

Q: And the Activity (Rattus norvegicus [12])?
A: Non-toxic

Q: What about the Activity (Rattus norvegicus [13]) of the same sequence?
A: Toxic

Q: What about the Activity (Rattus norvegicus [14]) of the same sequence?
A: Toxic

Q: And the Activity (Rattus norvegicus [15])?
A: Toxic

Q: What about the Activity (Rattus norvegicus [16]) of the same sequence?
A: Toxic

Q: What about the Activity (Rattus norvegicus [17]) of the same sequence?
A: Non-toxic

Q: And the Activity (Rattus norvegicus [18])?
A: Non-toxic

Q: What about the Activity (Rattus norvegicus [19]) of the same sequence?
A: Non-toxic

Q: And the Activity (Rattus norvegicus [20])?
A: Toxic

Q: What about the Activity (Rattus norvegicus [21]) of the same sequence?
A: Non-toxic

Q: What about the Activity (Rattus norvegicus [22]) of the same sequence?
A: Toxic

Q: And the Activity (Rattus norvegicus [23])?
A: Toxic

Q: And the Activity (Rattus norvegicus [24])?
A: Toxic

Q: What about the Activity (Rattus norvegicus [25]) of the same sequence?
A: Toxic

— ChEMBL document CHEMBL1255273, “Subacute toxicity of colistin methanesulfonate in rats: comparison of various intravenous dosage regimens” (Antimicrob Agents Chemother, 2008)
